Laboratory results as given in the RNAGym collection of RNA variant scans (doi:10.1038/s41586-018-0170-7).

B1: tRNA (parent)
chain: GUUCCGUUGGCGUAAUGGUAACGCGUCUCCCUCCUAAGGAGAAGACUGCGGGUUCGAGUCCCGUACGGAACG

Variants of: B1
Assay: yeast fitness, log relative to wild type (ln ratio); higher = fitter; tRNA-Arg(CCU), competitive growth, 37 C, 1 M NaCl
Summary of the method: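 Two independent transformations put a combinatorial tRNA-Arg(CCU) variant library on a HIS3 centromeric plasmid into BY4742 lacking the chromosomal gene. Pools were grown in SC-HIS at 30 °C for 4 generations, then in SC-HIS 1M NaCl at 37 °C for ~6.5 generations (~26.5 h), with three outputs taken per input. Fitness compares a genotype's generations with the wild type's as a natural log ratio. Those generations are OD-scaled log2 output/input frequencies, inverse-variance weighted across replicates, from 125 bp paired-end Illumina counts.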

| Variant | yeast fitness (ln) |
| --- | --- |
| U2G C27U C46U A69G A70U C71U | -0.563 |
| C27U C66U A70G C71U | -0.183 |
| U2G G6U C27U A43C C46U A70U C71U | -0.228 |
| G1A U2G G6A C46U C66U A69G A70G C71U | -0.413 |
| U2G G6A C66U A70G C71U | -0.253 |
| G6U C27U A43C C66U A70U | -0.259 |
| U2G G6U C27U C46U C66U A70U | -0.106 |
| G1A U2G G6U C27U C66A A69G A70G C71U | -0.408 |
| U2C G6A A43C A70U | -0.0469 |
| G6A C46U A70G | -0.226 |
| G6A C27U C66A A69G A70U C71U | -0.0879 |
| G6U A43C C66U | -0.23 |
| G1A U2C G6U A43C C46U C66U A70G C71U | -0.267 |
| U2C G6A C46U C66A A69G A70G C71U | -0.258 |
| C46U C66U A69G A70G | -0.216 |
| G1A U2G C27U C46U A70G C71U | -0.503 |
| G1A U2G G6U A43C C46U C66U A70U C71U | -0.399 |
| G1A U2G G6U C27U A43C C71U | -0.329 |
| G1A U2G A43C C46U C66U A69G A70U | -0.181 |
| G6U C27U A43C C46U A69G C71U | -0.339 |
| G6U C27U C46U C66A A70U C71U | -0.213 |

| Variant | yeast fitness (ln) |
| --- | --- |
| U2C C27U A69G A70G C71U | -0.0353 |
| U2C C46U C66U A70U | -0.2 |
| U2G G6A C27U C46U C66U C71U | -0.17 |
| U2G G6U A69G C71U | -0.17 |
| G6A C46U C66A A70G | -0.117 |
| G1A U2G C27U C66A C71U | -0.147 |
| G1A U2C G6U A43C A70U C71U | -0.195 |
| G1A C46U A70U | -0.0349 |
| U2G G6U C27U A43C C66U A70G | -0.356 |
| G6A A43C C66U A69G A70G C71U | -0.261 |
| U2G C46U C66A A70G | -0.0687 |
| U2G A43C C46U C66A A70G | -0.119 |
| U2C G6U C27U A43C C66U C71U | -0.338 |
| G1A U2C G6U C27U A43C C46U A70G C71U | -0.198 |
| U2C C27U A70G | -0.0415 |
| U2C G6U C46U C66A C71U | -0.211 |
| G1A G6A A69G A70U | -0.166 |
| G1A G6A A69G A70G | -0.104 |
| G1A U2C A43C A69G A70G C71U | -0.0094 |
| G1A U2C C27U A43C | -0.0395 |
| G6A C27U A69G A70U C71U | -0.416 |

| Variant | yeast fitness (ln) |
| --- | --- |
| U2C C27U A43C C46U A69G C71U | -0.118 |
| G1A C27U A43C C66A A70U C71U | -0.423 |
| G1A U2C G6U C27U A70G C71U | -0.212 |
| U2C G6A C27U A43C A70U C71U | -0.243 |
| G1A U2C C27U C46U A69G A70G | -0.122 |
| G1A U2G G6A C27U C46U A69G C71U | -0.269 |
| U2G G6A C27U A43C C46U C66A A69G A70U C71U | -0.65 |
| G6U C27U A43C C46U C71U | -0.254 |
| G1A U2G A43C A69G A70U | -0.159 |
| G1A U2G A43C A69G A70G | -0.172 |
| G6U A43C C46U C66A A69G A70G C71U | -0.167 |
| G1A G6U A43C | -0.192 |
| U2G C27U A43C C71U | -0.157 |
| G1A G6U C27U A43C C46U C71U | -0.212 |
| U2C G6A C27U A43C C46U C66U A69G A70G C71U | -0.0764 |
| G6A C27U A43C C46U C71U | -0.176 |
| G1A G6U A43C C71U | -0.101 |
| G1A U2C C27U C46U A70G | -0.0417 |
| U2C G6U C27U C66A A70U | -0.16 |
| U2G G6A C27U A43C C46U | -0.0569 |
| G1A U2G G6U C46U A70U C71U | -0.511 |

| Variant | yeast fitness (ln) |
| --- | --- |
| G1A U2G G6U C66A A70G C71U | -0.525 |
| G1A G6A A43C C46U | -0.0957 |
| U2C G6U C27U A43C C66A A69G A70G | -0.156 |
| G1A U2C G6U C27U C66A A69G A70G C71U | -0.137 |
| G6A C27U A43C C46U A70G | -0.128 |
| U2G G6A A43C C66U | -0.0762 |
| U2C G6U C46U C66U A70U | -0.0353 |
| U2C G6U C46U C66U A69G A70G C71U | -0.1 |
| U2C G6U C27U A69G A70U C71U | -0.354 |
| U2G C27U C46U C66A C71U | -0.163 |
| C46U C66A A70G | -0.0456 |
| U2C C27U C46U C66A A69G A70G | -0.227 |
| G1A U2G G6A A69G C71U | -0.244 |
| G1A G6A C27U A43C A70G | -0.21 |
| G1A G6A C27U C46U C66U A69G C71U | -0.132 |
| G1A U2G G6A C27U C66A A70G | -0.296 |
| G1A G6U C66U A69G A70U | -0.284 |
| G1A A43C A70U C71U | -0.32 |
| U2G G6U C27U C46U A69G A70G | -0.191 |
| U2G G6U A43C C46U | -0.106 |
